Assay results of several laboratories.
Compare with care: the assays were run in different laboratories.
Target: Serine/threonine-protein kinase Nek9 (NEK9, Homo sapiens, UniProt Q8TD19)
One construct used (Q8TD19 1-979): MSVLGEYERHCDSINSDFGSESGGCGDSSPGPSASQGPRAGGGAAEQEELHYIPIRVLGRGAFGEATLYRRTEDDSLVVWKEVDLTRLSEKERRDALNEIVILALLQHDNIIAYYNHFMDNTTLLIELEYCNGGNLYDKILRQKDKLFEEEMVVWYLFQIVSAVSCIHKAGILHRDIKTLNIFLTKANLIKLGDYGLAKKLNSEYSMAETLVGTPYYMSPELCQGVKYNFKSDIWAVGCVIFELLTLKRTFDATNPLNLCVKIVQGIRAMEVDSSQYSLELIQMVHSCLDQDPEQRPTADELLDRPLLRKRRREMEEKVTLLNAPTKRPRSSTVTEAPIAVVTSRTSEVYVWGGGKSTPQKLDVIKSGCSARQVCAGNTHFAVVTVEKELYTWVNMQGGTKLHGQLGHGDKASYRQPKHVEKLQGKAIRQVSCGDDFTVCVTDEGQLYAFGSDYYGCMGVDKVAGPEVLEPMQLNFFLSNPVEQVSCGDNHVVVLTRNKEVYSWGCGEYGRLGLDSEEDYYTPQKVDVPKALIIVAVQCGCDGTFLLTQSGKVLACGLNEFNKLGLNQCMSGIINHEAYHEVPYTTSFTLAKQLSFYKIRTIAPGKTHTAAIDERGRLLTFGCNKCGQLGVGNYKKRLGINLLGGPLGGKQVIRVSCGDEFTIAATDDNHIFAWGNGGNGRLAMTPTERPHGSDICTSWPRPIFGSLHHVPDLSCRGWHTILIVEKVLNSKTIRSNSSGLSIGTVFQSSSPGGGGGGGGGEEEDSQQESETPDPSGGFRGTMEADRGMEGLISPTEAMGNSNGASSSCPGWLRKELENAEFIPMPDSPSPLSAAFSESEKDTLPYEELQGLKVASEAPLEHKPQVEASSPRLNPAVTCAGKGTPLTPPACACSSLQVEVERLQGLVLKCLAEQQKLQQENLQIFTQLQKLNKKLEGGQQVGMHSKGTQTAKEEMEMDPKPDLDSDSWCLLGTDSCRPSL

Structure (SMILES) | observed | action | technique | tested at | endpoint | result
CCCOc1ccc([C@@H]2[C@@H](C(=O)O)[C@H](c3ccc4c(c3)OCO4)CN2CC(=O)Nc2c(CC)cccc2CC)cc1 | cell-free assay |  | competition with immobilised ligand | 1 µM | remaining binding | 100%
COc1cc(Cl)c(C(=O)N[C@@H](CN[C@H]2CC[C@@H](N)CC2)Cc2ccc(C#N)cc2)cc1-c1ccc(CN[C@H](C)c2ccc(C)cc2)o1 | enzyme activity | inhibitor |  | 1 µM | remaining activity | 127%
CNCc1ccccc1-c1csc([C@H](C)Nc2nc(C)nc3cc(OC)c(OC)cc23)c1 | cell-free assay |  | competition with immobilised ligand | 1 µM | remaining binding | 100%
CC(C)(O)[C@H]1CC[C@H](Nc2ccc3ncc(-c4cccc(C(F)(F)F)c4)n3n2)CC1 | enzyme activity | inhibitor |  | 1 µM | remaining activity | 79.5%
O=c1nc(-c2ccccn2)sc2ccccc12 | binding |  | competition with immobilised ligand | 1 µM | remaining binding | 96%
N#CCCc1ccc2c(c1)-c1[nH]c3ccc([N+](=O)[O-])cc3c1CC(=O)N2 | cell-free assay |  |  | 0.5 µM | remaining signal | 103%
Cc1ccc(NC(=O)c2ccc(C)c(C(F)(F)F)c2)cc1C#Cc1nn(C2CCC(O)CC2)c2ncnc(N)c12 (centres unmarked) | cell-free assay |  |  | 10 µM | remaining signal | 59%
CNC(=O)c1cc(Oc2ccc(NC(=O)Nc3ccc(Cl)c(C(F)(F)F)c3)cc2)ccn1 | cell-free assay |  |  | 0.5 µM | remaining signal | 95.4%
Cc1cnc(NC2CCOCC2)nc1-n1cnc(C(=O)NC(CN)c2cc(F)cc(Cl)c2)c1 (centres unmarked) | enzyme activity | inhibitor | radiometric | 1 µM | remaining activity | 101%
CC(C)(C)c1nc(-c2cccc(NS(=O)(=O)c3c(F)cccc3F)c2F)c(-c2ccnc(N)n2)s1 | enzyme activity | inhibitor | radiometric | 1 µM | remaining activity | 106%
CS(=O)(=O)CCNCc1ccc(-c2ccc3ncnc(Nc4ccc(OCc5cccc(F)c5)c(Cl)c4)c3c2)o1 | cell-free assay |  |  | 0.5 µM | remaining signal | 100%
O=C(O)[C@@H]1[C@@H](Cn2nnc3ccccc3c2=O)CC[C@H]1C(=O)c1ccc(OCCC2CCOCC2)cc1 | cell-free assay |  | competition with immobilised ligand | 1 µM | remaining binding | 100%
CN1CC(Oc2cnc(C#N)cc2-c2ccn3nc(NC(=O)C4CC4)cc3c2)C1 | enzyme activity | inhibitor |  | 1 µM | inhibition | -3%
Cc1cc(NC(=O)c2cccc3cc(-c4cccc5[nH]nc(N)c45)ccc23)ccc1F | enzyme activity | inhibitor |  | 0.1 µM | activity vs control | 126%
COc1cc2ncnc(Nc3ccc(Oc4ccccc4)cc3C)c2cc1OC | enzyme activity | inhibitor |  | 1 µM | inhibition | -2%
Clc1ccc(Nc2nnc(Cc3ccncc3)c3ccccc23)cc1 | cell-free assay |  |  | 0.5 µM | remaining signal | 98.4%
O=C(NS(=O)(=O)c1ccc(NCC2CCOCC2)c([N+](=O)[O-])c1)c1ccc(N2CCN(Cc3ccc(C(F)(F)F)cc3-c3ccc(Cl)cc3)CC2)cc1Oc1cnc2[nH]ccc2c1 | cell-free assay |  | competition with immobilised ligand | 1 µM | remaining binding | 100%
